Measured values from the RNAGym collection of RNA variant scans (doi:10.1126/science.aae0568).
Variants at the floor of the assay were thinned out.

B1: tRNA (parent)
chain: GUUCCGUUGGCGUAAUGGUAACGCGUCUCCCUCCUAAGGAGAAGACUGCGGGUUCGAGUCCCGUACGGAACG

Variants of: B1
Assay: yeast fitness relative to wild type (ratio to wild type); higher = fitter; tRNA-Arg(CCU), competitive growth, 37 C, YPD
In short: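 Start and end populations of a pooled competition were compared by 100-nucleotide paired-end sequencing of gene amplicons. The Saccharomyces cerevisiae strains carried tRNA-Arg(CCU) gene variants at the native genomic locus, synthesised with a 3% per-site mutation rate at 69 sites, and competed in YPD at 37°C for 24 hours in six parallel replicates. Darwinian fitness relative to wild type was based on the change in genotype frequencies. Genotypes required ≥ 100 starting reads, and estimates < 0.5 were set to 0.5.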

Row | Variant | yeast fitness
1 | GUUCCGUUGGCGUAAUGGUAACGCGUCUCCCUCCUAAGGAGACGACUGCGGGUUCGUGUCCCAUACGGAACG | 0.556
2 | GUUCCGUUGGCGUAAUGGUAACGCGUCUCCCUCCUAAGGAGUAGACCGCGAGUUCGAGUCCCGUACGGACCG | 0.502
3 | GUUCCGUUGGCGUAAUGGUAACGCGUCUCCCUCCUAAGGAGUAGACUGCGGGUUCGAGCCCCGUACGGAACG | 1.01
4 | GUUCCGUUGGCGUAAUGGUAACGCGUCUCCCUCCUAAGGAGUAGACUGCGGGUUCGAGACCCGUACGGAACG | 0.668
5 | GUUCCGUUGGCGUAAUGGUAACGCGUCUCCCUCCUAAGGAGUAGACUGCGGGUUCGAGGCCCGUACGGAACG | 0.75
6 | GUUCCGUUGGCGUAAUGGUAACGCGUCUCCCUCCUAAGGAGACGAUUGCGGGUUCGAGUCCCCUAUGGAACG | 0.581
7 | GUUCCGUUGGCGUAAUGGUAACGCGUCUCCCUCCUAAGGAGUAGACUGCGGGUUCGAGUCCUGUCCGGAACG | 0.526
8 | GUUCCGUUGGCGUAAUGGUAACGCGUCUCCCUCCUAAGGAGUAGACUGCGGGUACGAAUCCCGUACGGAACG | ≤ 0.5
9 | GUUCCGUUGGCGUAAUGGUAACGCGUCUCCCUCCUAAGGAGUAGACUACGGGUUCGAGUCGCGUAGGGAACG | ≤ 0.5
10 | GUUCCGUUGGCGUAAUGGUAACGCGUCUCCCUCCUAAGGAGUAGACUGCGGGUUAGAGUCCCGUCCGGAACG | 0.538
11 | GUUCCGUUGGCGUAAUGGUAACGCGUCUCCCUCCUAAGGAGACGACUGCGGGUUCGGGUCCCGUACGGAACG | 0.744
12 | GUUCCGUUGGCGUAAUGGUAACGCGUCUCCCUCCUAAGGAGACGACUGCGGGUUCGCGUCCCGUACGGAACG | 0.681
13 | GUUCCGUUGGCGUAAUGGUAACGCGUCUCCCUCCUAAGGAGUAGACUGAGGGUUCCAGUCCCGUGCGGAACG | ≤ 0.5
14 | GUUCCGUUGGCGUAAUGGUAACGCGUCUCCCUCCUAAGGAGUAGAUUGCGGGUUCGAGUCCUGUACGGAACG | 0.89
15 | GUUCCGUUGGCGUAAUGGUAACGCGUCUCCCUCCUAAGGAGACGAAUCCGGGUUCGAGUCCCGUACGGAACG | 0.851
16 | GUUCCGUUGGCGUAAUGGUAACGCGUCUCCCUCCUAAGGAGUAGACUGCGGGUUCGAGUCCCGUCCUGAACG | ≤ 0.5
17 | GUUCCGUUGGCGUAAUGGUAACGCGUCUCCCUCCUAAGGAGUAGACUGCGGGUUCGAGUCCCGCACGGAACG | 1.05
18 | GUUCCGUUGGCGUAAUGGUAACGCGUCUCCCUCCUAAGGAGUACUCUGGGGGUUCGAGUCCCGUACGGAACG | ≤ 0.5
19 | GUUCCGUUGGCGUAAUGGUAACGCGUCUCCCUCCUAAGGAGUAGACUGCAGGUUCGAGUGCCGCACGGAACG | ≤ 0.5

Row | Variant | yeast fitness
20 | GUUCCGUUGGCGUAAUGGUAACGCGUCUCCCUCCUAAGGAGACGACUGCGGGUUCGAGUCCCGUACGGUCCG | 1.03
21 | GUUCCGUUGGCGUAAUGGUAACGCGUCUCCCUCCUAAGGAGUAGACUGCGGGAUCGAGUCCCGUACGGAACG | 0.565
22 | GUUCCGUUGGCGUAAUGGUAACGCGUCUCCCUCCUAAGGAGUACACUGCGGGUACGAGUCCCGUACGGAACG | ≤ 0.5
23 | GUUCCGUUGGCGUAAUGGUAACGCGUCUCCCUCCUAAGGAGUAGACUGCGGGUUCGAGUCCCGUACGGUACG | 1.02
24 | GUUCCGUUGGCGUAAUGGUAACGCGUCUCCCUCCUAAGGAGACGACUGCGGGUUCGAGUCCCGUACGGAACG | 0.997
25 | GUUCCGUUGGCGUAAUGGUAACGCGUCUCCCUCCUAAGGAGUAGACUGCGGGUUCGAGUCCGCUUCGGAACG | ≤ 0.5
26 | GUUCCGUUGGCGUAAUGGUAACGCGUCUCCCUCCUAAGGAGUACACUGCGGGCUCGAGUCCCGUACGGAACG | ≤ 0.5
27 | GUUCCGUUGGCGUAAUGGUAACGCGUCUCCCUCCUAAGGAGUAGACUGCGGGUUCAAGUCCCGUACGGAACG | 1.02
28 | GUUCCGUUGGCGUAAUGGUAACGCGUCUCCCUCCUAAGGAGUAGACUGCGGGUUCGAGUCCCCUACGGAACG | 0.715
29 | GUUCCGUUGGCGUAAUGGUAACGCGUCUCCCUCCUAAGGAGUAGACUGCGGGUUCGAUUCCCGUACGCAACG | ≤ 0.5
30 | GUUCCGUUGGCGUAAUGGUAACGCGUCUCCCUCCUAAGGAGUAGACUGCGGGUUCGAGUCCUGUACGGACCG | 0.594
31 | GUUCCGUUGGCGUAAUGGUAACGCGUCUCCCUCCUAAGGAGUAGACUGCGGGUUCGAAUCGCGUACGGAUCG | ≤ 0.5
32 | GUUCCGUUGGCGUAAUGGUAACGCGUCUCCCUCCUAAGGAGUAGACUGCGGGUUCGAGUCACGUACGGAACG | 0.683
33 | GUUCCGUUGGCGUAAUGGUAACGCGUCUCCCUCCUAAGGAGUAGACUGCGGGUUCGAGUCGCGUACGGAACG | 0.686
34 | GUUCCGUUGGCGUAAUGGUAACGCGUCUCCCUCCUAAGGAGUAGACUACGGGUCCGAGUCCCGUACGGAACG | 0.696
35 | GUUCCGUUGGCGUAAUGGUAACGCGUCUCCCUCCUAAGGAGUAGACUGCGGGUUCGAGUCCAGUUCGGAACG | 0.604
36 | GUUCCGUUGGCGUAAUGGUAACGCGUCUCCCUCCUAAGGAGUAAACUGCGAGUUCGAGUCCCGUACGGAACG | 0.669
37 | GUUCCGUUGGCGUAAUGGUAACGCGUCUCCCUCCUAAGGAGUAGACGGCGGGUUCGCGUCACGUACGGAACG | ≤ 0.5
